Reference: the EternaBench riboswitch data

Tested on: MS2 coat protein
Assay: apparent Kd, MS2 coat protein; higher = weaker binding; RNA-MaP array
Outline: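 Sequenced DNA templates on an Illumina sequencing chip were transcribed into the designed RNAs. These were incubated at room temperature in Tris-HCl pH 7.5 buffer containing KCl, MgCl2, BSA, DTT, tRNA and Tween20 with fluorescently labeled MS2 coat protein at 1.5 nM to 3 μM, with or without input ligand. Apparent Kd is the median of binding-curve fits per cluster, and designs with fewer than 10 clusters measured were excluded.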

[1] = designed as: ON switch for tryptophan, no ligand
[2] = ligand present: tryptophan, designed as: ON switch for tryptophan
[3] = designed as: OFF switch for theophylline, no ligand
[4] = ligand present: theophylline, designed as: OFF switch for theophylline
[5] = designed as: OFF switch for flavin mononucleotide, no ligand
[6] = ligand present: flavin mononucleotide, designed as: OFF switch for flavin mononucleotide
[7] = designed as: ON switch for flavin mononucleotide, no ligand
[8] = ligand present: flavin mononucleotide, designed as: ON switch for flavin mononucleotide
[9] = designed as: ON switch for theophylline, no ligand
[10] = ligand present: theophylline, designed as: ON switch for theophylline
[11] = designed as: OFF switch for tryptophan, no ligand
[12] = ligand present: tryptophan, designed as: OFF switch for tryptophan

Sequence | apparent Kd [5] | apparent Kd [6] | apparent Kd [7] | apparent Kd [8] | other results
GCGUUGGCCACGGCCGCCACUCAGGUACCGCGCGUAGUGAACUUACAUGAGGAUCACCCAUGUCUGAGGACCGGGUGGCCGCCAC | – | – | – | – | apparent Kd [1]: 37.3 nM; apparent Kd [2]: 46.2 nM
GCACGAGUAAGACCUGACUUCAACAAUGAUACCAGACUAGUAAACGUCCCUUGGCAGCAUCAGACAUGAGGAUCACCCAUGUGGC | – | – | – | – | apparent Kd [3]: 27 nM; apparent Kd [4]: 29.4 nM
CGCGCUGAAGGAUAUGCAUUGGACUACAUGAGGAUCACCCAUGUCCCGUCUUGUGGACCCGCAGAAGGUCACUACC | 9.25 nM | 12 nM | – | – | –
CUGAAGUCUGACCCUCGAAACAUGAGGAUCACCCAUGUAGUCAGAAGGCGAUUGUGAGCAGGAAUCGAGGAUAUGAACUAGUUU | 7.72 nM | 10 nM | – | – | –
UACGGAGCUCAGAAGGGACACUGCGGAGAUAUGUCAGGAUAUGACUUCUUAUCGUGUGGUGACAUGAGGAUCACCCAUGUGCUU | 209 nM | 338 nM | – | – | –
AUUACCCAAGGAUAUUGCAAUUGAGACAUGAGGAUCACCCAUGUACUUCCGGGUGUCAAUCAAGAAGGUGGAUGUU | 23.1 nM | 20.9 nM | – | – | –
GGCUACAUGAGGAUCACCCAUGUUUCUCGUCGAGGACCGGUACGGCCGCCACUCGUUGUUGGGACUCAGUAUCAGUCGUUAGUUU | – | – | – | – | apparent Kd [1]: 25.5 nM; apparent Kd [2]: 57 nM
UUAGAAUACUAAGGAUAUGAUUAUGGCGCACCGCUGUCCGGUGUACAUGAGGAUCACCCAUGUAAUCAGAAGGUAGACUUGUCC | – | – | 9.94 nM | 8.91 nM | –
UCCACACAUGAGGAUCACCCAUGUUGAGAUACCAGUAAACCAAAAUACCCUUGGCAGCUCCUACGCUCUUACAGCGGGAAUAUCC | – | – | – | – | apparent Kd [9]: 15.8 nM; apparent Kd [10]: 23.1 nM
GACAUGAGGAUCACCCAUGUGGGAAAGGUGUACUCUUGCGACUAGGAUAUGUUGUGGUCCCAGAGACAGAAGGAGUGGCGACGU | 52.1 nM | 42 nM | – | – | –
GGGAUGUUAGGAUAUGCUGGUUAAAAGAGAUUAAUACUCUAGCAGAAGGAACAUGAGGAUCACCCAUGUAGACA | 10.6 nM | 26.4 nM | – | – | –
UGGUACAUGAGGAUCACCCAUGUCCUCAUCCGAGGACCGGUACGGCCGCCACUCGAAAUUGCGAUCGGCACAAAACAAAUGCUUG | – | – | – | – | apparent Kd [1]: 142 nM; apparent Kd [2]: 143 nM
CAAAGGAACCAGAAGGCCAUAGGUAAAAUAGUUGGAGGAUAUGGGCACAUGAGGAUCACCCAUGUUCACUGUAAUCAGGAAUAG | – | – | 102 nM | 35.3 nM | –
UCGAUACCUCUAAUGAAGACAUGAGGAUCACCCAUGUUUAACAGAAGGUAGUCGGGAAGAUAGACUAAGGAUAUGUUGCAGGUG | 9.63 nM | 24.3 nM | – | – | –
UUCUUGUCAGGAUAUGGCCCAGAGUCUAAGGCACCGAACGGCCAGAAGGGACAUGAGGAUCACCCAUGUAUCCU | 16.3 nM | 82.8 nM | – | – | –
GUGAAACAUGAGGAUCACCCAUGUUAGGAUAUAGGUAACCUAGUACAUGAUCUGCUGGCUAGAAGGAACUGGAU | 14.2 nM | 11.5 nM | – | – | –
GGUUAACAUGAGGAUCACCCAUGUCUUGAUACCAGUCGUUAUCUUGACCCUUGGCAGCAAGAUGACCGUUAGCAGCCGUCUUCUC | – | – | – | – | apparent Kd [9]: 13.2 nM; apparent Kd [10]: 19.5 nM
UCGGAUACUGUAGGAUAUCGACCAAAUUUUCCUCGAGAAGGACAUCUAUAUAUAGAGAACAUGAGGAUCACCCAUGUGUUUUUG | 15 nM | 15.2 nM | – | – | –
UAGCAUAGUACGGCCGCCACUCCUGGUUCCCGGCCGUGUGUAAGACAUGAGGAUCACCCAUGUAGGAGGACCGGGUAUCGCUUGC | – | – | – | – | apparent Kd [1]: 14 nM; apparent Kd [2]: 15.2 nM
UAAGACGGGCGAGGAUAUACGAACUGGGUCAAAGUAGAAGGCGCGAGUCAUUGUUAUAAUCCAACAUGAGGAUCACCCAUGUCU | – | – | 91.6 nM | 15.6 nM | –
AGGCUUAAAAUGGAGGAUAUCUGUCGCAAAACAUGAGGAUCACCCAUGUACAUAAUGGGCACCACAGAGAAGGCCAUGUACUUUUC | – | – | 27.5 nM | 11.7 nM | –
ACUUGACAUGAGGAUCACCCAUGUGAUCCGUCAUUAGGAUAUCGAAGGUAUAUCACGCCUCGAGAAGGAAUAGCGG | – | – | 361 nM | 65.5 nM | –
CGGUCACAUGAGGAUCACCCAUGUAAGGAUAUAGAUGUCUGUGUCAACCGACGGGCUUCUAGAAGGUACGGAUG | 18.6 nM | 18.1 nM | – | – | –
GGGAAACAUGAGGAUCACCCAUGUGUACAUAAGUAAGGAUAUAGAAGAGGUGACAGUGGUCUAGAAGGUACAACAC | – | – | 65.6 nM | 46.4 nM | –
AAGCCCAGGACGGCCGCCACUGUAAAAUGGUGGUUCGCCUGUAAGAACAUGAGGAUCACCCAUGUCAGGACCGGGUCCACGAGUU | – | – | – | – | apparent Kd [11]: 17.6 nM; apparent Kd [12]: 27.1 nM
CCUAUCAAACGAGGAUAUGUGCGGACAAGAAACACAGAAGGCGAACCACAUGAGGAUCACCCAUGUACGAAGACAAAGCAAGAA | – | – | 22.7 nM | 14.5 nM | –
UCAGUGGGUUCGGCCGCCACUUGAGUGAUGGUGCCUCAAUAAGUCUACAUGAGGAUCACCCAUGUAAGGACCGGGAAUUUUAUGG | – | – | – | – | apparent Kd [11]: 35.3 nM; apparent Kd [12]: 32.5 nM

Sequence | apparent Kd [5] | apparent Kd [6] | apparent Kd [7] | apparent Kd [8] | other results
UUCACAAGAAUUUACAUGAGGAUCACCCAUGUCCUUGCAAAGGAGGAUAUUGAGUACAAGACCUACAAGAAGGCCAGAGACAAG | – | – | 46.4 nM | 15.5 nM | –
AGCGCUUAACCAUAGGAUAUAUUGAUCAUUACAUGAGGAUCACCCAUGUGUCGAAGAAGGCAAUCAUAGAAGGAUGUCAUGUCGCU | – | – | 26.7 nM | 17.3 nM | –
GGAAGUCAAGGAUAUACAUGAGGAUCACCCAUGUCAGGUGCCAAUUAUGUUCUAUAGUGUAGAAGGUGACAAUG | 112 nM | 183 nM | – | – | –
AUUUAGCAUAUACAUGAGGAUCACCCAUGUCUGAUACAUAGUAGAAGGCCCGUUAAGACAUACAGGGAGGAUAUACGUACAUGU | – | – | 49 nM | 9.85 nM | –
GGCUGACAUGAGGAUCACCCAUGUAGUGAUACCAGUAAGAGAAUAUACCCUUGGCAGCACAGGUAACAACUCGUCUCCAAAGUAA | – | – | – | – | apparent Kd [9]: 42.7 nM; apparent Kd [10]: 78.9 nM
GUUUUGGUACGAGGAUAUAAUGCCCUUGGAGAGUUAGAAGGCGUACGGGCUGUCCAUUAGAUACAUGAGGAUCACCCAUGUGAG | 14.7 nM | 12.2 nM | – | – | –
UGCCCAAACAUGAGGAUCACCCAUGUUGUGACCUCGGGAGCCAGAAGGGUAUUAAACAAGUCGGUACAGGAUAUGGUCUAGUAA | 343 nM | 214 nM | – | – | –
ACUUAGAGAUAGAAGGAUGGAGUCAGGGUCCACAUAGGAUAUAUCUUGCACGAAACAUGAGGAUCACCCAUGUUGGAAUCCUCU | 30.4 nM | 27.8 nM | – | – | –
AAAAUGGAUUGAACAUGAGGAUCACCCAUGUCCUGCCCGCAUUAGGAUAUCGAUAACUUGAGUACCGAGAAGGAAUGAUGAUCG | – | – | 12.6 nM | 13.2 nM | –
UCCAGACAUGAGGAUCACCCAUGUUCAUGCCUCGGAGGAUAUCUAUGGGUGGAGGACUUUAGAGAAGGCCGAUCCG | – | – | 674 nM | 458 nM | –
UACCUUAUGGAGAAGGCACGUCUCAGAGGAGCAACAUGAGGAUCACCCAUGUACCUGGGCUGAAGUGAGGAUAUCCAAAUCCCA | – | – | 14.4 nM | 7.18 nM | –
AAUCAGAAAGGAUAUACAAGGAUUUUAUAUAGCACUGCUGGACAUGAGGAUCACCCAUGUAGAAGGUUCGCCCU | 11.3 nM | 9.51 nM | – | – | –
UAAUUCAGGGAGAAGGUCUGAUCGUAACAUGCAGAAGGAUAUCCCAAUAACAUGAGGAUCACCCAUGUUUUGUUAUGCGUCAAC | – | – | 83 nM | 19.8 nM | –
UUCUGGCCGCAGAAGGAGGAUCUGGUUGAAAUCCUAGGAUAUGCAUCUAACCACUGGUCCACAUGAGGAUCACCCAUGUCAGAC | 16.3 nM | 12.4 nM | – | – | –
UAGAGGUACGUUGGCGAACAUGAGGAUCACCCAUGUAAAUGAAGAAGGUGUGUUGCGCAAAACGACAAGGAUAUUCAAGACAUC | – | – | 83.4 nM | 50.7 nM | –
GAUCAACAUGAGGAUCACCCAUGUCAGGAUAUGCAGACAGUCUUUACGUCAGUCGUAAGCAGAAGGGACUACGG | 52.5 nM | 69.6 nM | – | – | –
UACUUUGUAUGCAAGGAUAUCCAGGAUUCUACAUGAGGAUCACCCAUGUCAAAUACUAUGCAACGGGAGAAGGUGCAUAACAUCAU | – | – | 16.5 nM | 12.2 nM | –
CUUCCCACGUAGAAGGUGCACCAGUUAACCAAUAACAGGUUGACAUGAGGAUCACCCAUGUUUCGCAAGGAUAUACUGUUCACG | – | – | 48.5 nM | 34.8 nM | –
ACGGGAGCAGAAGGAUAUAGGGUAGGUAUUAGACUAGAAGGACUCUUACAUGAGGAUCACCCAUGUAGUUCAGAAUGGGAAAUC | – | – | 45.5 nM | 40.4 nM | –
AUUCGGUCAGGAUAUAGCGCACGCCGACGAACAUGUGGCGGCUAGAAGGGACAUGAGGAUCACCCAUGUCGGGC | 8.41 nM | 10.7 nM | – | – | –
UCGCUGUAAGGAUAUACUCCGUUACUGUGUUAUAACGGACCGUAGAAGGUACAUGAGGAUCACCCAUGUGAAGU | 11.1 nM | 17.8 nM | – | – | –
AUGUCGGCAGGAUAUACUGGAACUUGACCCGUGAACACGAUACAUGAGGAUCACCCAUGUAGAAGGGCCUAAAA | 11.5 nM | 43.4 nM | – | – | –
GAAAUAUAGUCAGGAUAUCAGGACAUGAGGAUCACCCAUGUACUGAAUGGGCUGGUGAAAAGAGAUGAGAAGGGACACACUAGA | 6.23 nM | 5.78 nM | – | – | –
AGCAGCCCUAAAGGAUAUUUGCGCGAGCAAAGCAAAGAAGGUUAAGGGUGGGCUUCAGAGACUACAUGAGGAUCACCCAUGUCC | – | – | 448 nM | 112 nM | –
CGACACCAGGCAAUCCAUCACCCGGCUGAUACCAGCUCUUUUGGAAGCCCUUGGCAGCAGAGAACAUGAGGAUCACCCAUGUCAG | – | – | – | – | apparent Kd [3]: 14.6 nM; apparent Kd [4]: 21.2 nM
GCGGUCCACUUGGAUACCAGCAGAUUAAUAAACAUGAGGAUCACCCAUGUAAGCGCCUUGUGCCCUUGGCAGCCAGGGUGGUCAG | – | – | – | – | apparent Kd [9]: 83.8 nM; apparent Kd [10]: 46.3 nM
UCUAAACAUGAGGAUCACCCAUGUGAUUUACUCGCAGGAUAUGAGAGCUUGCACACGCAAUCAGAAGGGCGUCGAA | – | – | 36.6 nM | 28.7 nM | –
